Values after ≈ are worked out from the molar mass of the structure shown.
Experiments:
K562 [1] = test: Cytotoxicity against human K562 cells after 72 hrs by SRB assay; format: functional, cell-based; conditions: K562, 72 h
Procedure, shortened: (§1)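 Human tumor cells seeded in 96-well plates 24 h before treatment, then exposed continuously to a range of compound concentrations for 72 h. Inhibition of cell proliferation read by SRB or MTT staining as named in each line. IC50 derived. Adriamycin (ADR) included as positive control.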

K562 [2] = test: Cytotoxicity against human K562 cells after 72 hrs by MTT assay; format: functional, cell-based; conditions: K562, 72 h; procedure, shortened: as §1
Bel-7402 [3] = test: Cytotoxicity against human Bel7402 cells after 72 hrs by SRB assay; format: functional, cell-based; conditions: Bel-7402, 72 h; procedure, shortened: as §1
Bel-7402 [4] = test: Cytotoxicity against human Bel7402 cells after 72 hrs by MTT assay; format: functional, cell-based; conditions: Bel-7402, 72 h; procedure, shortened: as §1
A549 [5] = test: Cytotoxicity against human A549 cells after 72 hrs by SRB assay; format: functional; procedure, shortened: as §1
A549 [6] = test: Cytotoxicity against human A549 cells after 72 hrs by MTT assay; format: functional, cell-based; conditions: A549, 72 h; procedure, shortened: as §1

| SMILES | IC50 (K562 [1]) | IC50 (K562 [2]) | IC50 (Bel-7402 [3]) | IC50 (Bel-7402 [4]) | IC (A549 [5]) | IC50 (A549 [6]) |
| --- | --- | --- | --- | --- | --- | --- |
| CC(=O)O[C@H]1C[C@@H]2[C@H](C)[C@@H](C3CC(C)C(=O)O3)O[C@@]23CC[C@]2(O)C[C@]45OC(=O)C[C@H]4OC(C)(C)[C@@H]5C[C@@H](O)[C@H]2[C@@]13C (stereo partly drawn) [KADCOCCILACTONE I] | > 100 µg/mL | > 100 µg/mL | > 100 µg/mL | > 100 µg/mL | >100 µg/mL | > 100 µg/mL |
| CC1=CC[C@@H]([C@@H](C)[C@@H]2CC=C3[C@@H]4CC[C@H]5C(C)(C)O[C@@H]6CC(=O)O[C@@]65C[C@@]4(OC=O)CC[C@@]32C)OC1=O [KADCOCCILACTONE D] | > 100 µg/mL | > 100 µg/mL | > 100 µg/mL | > 100 µg/mL | >100 µg/mL | > 100 µg/mL |
| CC1=C[C@H]([C@H](O)[C@H](C)[C@@H]2C[C@H]3O[C@]34[C@@H]3CC[C@@H]5C(C)(C)O[C@H]6CC(=O)O[C@]65C[C@]3(O)CC[C@@]24C)OC1=O [MICRANDILACTONE B] | > 100 µg/mL | > 100 µg/mL | > 100 µg/mL | > 100 µg/mL | >100 µg/mL | > 100 µg/mL |
| COc1cccc2c1C(=O)c1c(O)c3c(c(O)c1C2=O)C[C@@](O)(C(=O)CO)C[C@@H]3O[C@H]1C[C@H](N)[C@H](O)[C@H](C)O1 [DOXORUBICIN] | 0.011 µg/mL (≈ 0.0202 µM) | 0.011 µg/mL (≈ 0.0202 µM) | 0.01 µg/mL (≈ 0.0184 µM) | 0.01 µg/mL (≈ 0.0184 µM) | 0.025 µg/mL | 0.025 µg/mL (≈ 0.046 µM) |
| CC(=O)O[C@@H]1C[C@H]2C(C)(C)O[C@@H]3CC(=O)O[C@@]32C[C@@]2(O)CC[C@]34O[C@H](C5CC(C)C(=O)O5)[C@@H](C)[C@H]3C[C@H](O)[C@]4(C)[C@H]12 (stereo partly drawn) [KADCOCCILACTONE H] | > 100 µg/mL | > 100 µg/mL | > 100 µg/mL | > 100 µg/mL | >100 µg/mL | > 100 µg/mL |
| CC(=O)O[C@@H]1C[C@]2(C)[C@@H]([C@H](C)[C@H]3CC=C(C)C(=O)O3)CC[C@@]2(C)CCC[C@H]2C(C)(C)O[C@@H]3CC(=O)O[C@@]32CC1=O [KADSUPHILACTONE A] | 50.3 µg/mL (≈ 90 µM) | 50.3 µg/mL (≈ 90 µM) | > 100 µg/mL | > 100 µg/mL | 96.6 µg/mL | 96.6 µg/mL (≈ 173 µM) |
| CC1=C[C@@H]([C@@H](O)[C@@H](C)[C@]23CC[C@@]4(CO2)[C@@H]2CC[C@H]5C(C)(C)O[C@@H]6CC(=O)O[C@@]65C[C@@]2(O)CC[C@@]43C)OC1=O [KADCOCCILACTONE G] | > 100 µg/mL | > 100 µg/mL | > 100 µg/mL | > 100 µg/mL | >100 µg/mL | > 100 µg/mL |
| CC1=CC[C@@H]([C@@H](C)[C@@H]2CC[C@@]3(CO)[C@@H]4CC[C@H]5C(C)(C)O[C@@H]6CC(=O)O[C@@]65C[C@@]4(O)CC[C@]23C)OC1=O [KADCOCCILACTONE C] | 53.3 µg/mL (≈ 103 µM) | 53.3 µg/mL (≈ 103 µM) | > 100 µg/mL | > 100 µg/mL | >100 µg/mL | > 100 µg/mL |
| CC1=CC([C@H]2O[C@@]34[C@H](C[C@@H]5O[C@@]53[C@@H]3[C@H](O)C[C@H]5C(C)(C)O[C@@H]6CC(=O)O[C@@]65C[C@@]3(O)C[C@@H]4O)[C@@H]2C)OC1=O (stereo partly drawn) [KADCOCCILACTONE J] | > 100 µg/mL | > 100 µg/mL | > 100 µg/mL | > 100 µg/mL | >100 µg/mL | > 100 µg/mL |
| CC(=O)O[C@H]1CC([C@H](C)[C@H](O)[C@@H]2C[C@H](C)C(=O)O2)=C2CC[C@]3(O)C[C@]45OC(=O)C[C@@]4(O)OC(C)(C)[C@@H]5CC[C@H]3[C@]21C [KADCOCCILACTONE F] | > 100 µg/mL | > 100 µg/mL | > 100 µg/mL | > 100 µg/mL | >100 µg/mL | > 100 µg/mL |
| CC1=CC[C@@H]([C@@H](C)[C@@H]2CC[C@]3(O)[C@@H]4CC[C@H]5C(C)(C)O[C@@H]6CC(=O)O[C@@]65C[C@@]4(O)CC[C@]23C)OC1=O [KADCOCCILACTONE B] | > 100 µg/mL | > 100 µg/mL | > 100 µg/mL | > 100 µg/mL | >100 µg/mL | > 100 µg/mL |
| CC1=CC[C@@H]([C@@H](C)[C@]2(O)CC[C@@]3(C)[C@@H]4CC[C@H]5C(C)(C)O[C@@H]6CC(=O)O[C@@]65C[C@@]4(O)CC[C@@]32C)OC1=O [KADCOCCILACTONE A] | > 100 µg/mL | > 100 µg/mL | 36.4 µg/mL (≈ 70.5 µM) | 36.4 µg/mL (≈ 70.5 µM) | >100 µg/mL | > 100 µg/mL |
| CC1=C[C@@H]([C@@H](O)[C@@H](C)[C@H]2CC=C3[C@@H]4CC[C@H]5C(C)(C)O[C@@H]6CC(=O)O[C@@]65C[C@@]4(O)CC[C@@]32C)OC1=O [KADCOCCILACTONE E] | > 100 µg/mL | > 100 µg/mL | > 100 µg/mL | > 100 µg/mL | >100 µg/mL | > 100 µg/mL |
